In ChEMBL document CHEMBL1157555, “Synthesis and pharmacological evaluation of novel 1,3,8- and 1,3,7,8-substituted xanthines as adenosine receptor antagonists” (Bioorg Med Chem, 2010):
pKi: −log10 of the molar value.

How the values were obtained:
Adenosine receptor A1 = target: T1, Adenosine receptor A1 (Homo sapiens, UniProt P30542); assay: Displacement of [3H]DPCPX from human recombinant adenosine A1 receptor expressed in CHO cells by microplate beta scintillation counter; type: cell-based
T1 sequence (P30542 whole entry): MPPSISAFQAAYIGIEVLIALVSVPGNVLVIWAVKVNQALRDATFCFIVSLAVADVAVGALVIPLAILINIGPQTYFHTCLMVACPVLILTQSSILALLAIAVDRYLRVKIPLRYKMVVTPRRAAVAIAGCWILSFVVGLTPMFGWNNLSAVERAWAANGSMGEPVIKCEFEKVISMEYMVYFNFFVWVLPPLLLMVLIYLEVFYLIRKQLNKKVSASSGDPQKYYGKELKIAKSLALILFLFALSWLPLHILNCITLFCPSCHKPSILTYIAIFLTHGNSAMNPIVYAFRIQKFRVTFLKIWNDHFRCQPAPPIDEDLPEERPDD
In short: (§1)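 Membranes from CHO cells expressing human A1 were labelled with 2 nM [3H]DPCPX. Non-specific binding was defined with (R)-PIA. Incubation ran 60 min at 25 °C, then samples were filtered and counted by beta scintillation. IC50 came from non-linear regression, and Ki from Cheng–Prusoff. Weak or poorly soluble compounds were reported as % inhibition of specific binding at a single concentration. Mean of 3 experiments, each in duplicate.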

Adenosine receptor A3 = target: T2, Adenosine receptor A3 (Homo sapiens, UniProt P0DMS8); assay: Displacement of [3H]NECA from human recombinant adenosine A3 receptor expressed in human HeLa cells by microplate beta scintillation counter; type: cell-based
T2 sequence (P0DMS8 whole entry): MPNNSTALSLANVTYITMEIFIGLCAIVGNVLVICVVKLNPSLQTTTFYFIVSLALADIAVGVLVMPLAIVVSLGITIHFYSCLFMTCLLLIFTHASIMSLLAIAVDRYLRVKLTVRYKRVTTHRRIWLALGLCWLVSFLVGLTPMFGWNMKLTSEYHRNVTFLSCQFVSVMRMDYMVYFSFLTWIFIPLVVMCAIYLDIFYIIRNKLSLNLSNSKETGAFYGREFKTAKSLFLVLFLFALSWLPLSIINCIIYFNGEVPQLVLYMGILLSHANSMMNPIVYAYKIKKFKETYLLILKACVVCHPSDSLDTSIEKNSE
In short: (§2)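 HeLa-A3 cell membranes were labelled with 30 nM [3H]NECA. Non-specific binding was defined with (R)-PIA. After 180 min at 25 °C, samples were filtered and counted by beta scintillation. Ki was calculated by Cheng–Prusoff from IC50 obtained by non-linear regression. Weak or poorly soluble compounds were reported as % inhibition of specific binding at a single concentration. Mean of 3 experiments in duplicate.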

Adenosine receptor A2a [1] = target: T3, Adenosine receptor A2a (Homo sapiens, UniProt P29274); assay: Displacement of [3H]ZM241385 from human recombinant adenosine A2A receptor expressed in human HeLa cells at 1 uM by microplate beta scintillation counter; type: cell-based
T3 sequence (P29274 whole entry): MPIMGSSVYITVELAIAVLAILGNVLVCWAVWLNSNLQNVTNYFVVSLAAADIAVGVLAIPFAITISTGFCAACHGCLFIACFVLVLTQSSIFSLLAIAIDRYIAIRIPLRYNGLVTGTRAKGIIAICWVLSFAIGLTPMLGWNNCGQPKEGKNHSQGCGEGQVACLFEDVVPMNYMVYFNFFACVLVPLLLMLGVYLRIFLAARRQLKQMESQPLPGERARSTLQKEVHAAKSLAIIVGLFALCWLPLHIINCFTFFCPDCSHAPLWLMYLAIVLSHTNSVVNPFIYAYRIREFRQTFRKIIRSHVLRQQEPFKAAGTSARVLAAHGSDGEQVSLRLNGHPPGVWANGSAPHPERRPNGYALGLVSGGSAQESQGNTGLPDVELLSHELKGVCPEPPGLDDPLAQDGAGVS
In short: (§3)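 Competition used HeLa cell membranes expressing human A2A with [3H]ZM241385. Non-specific binding was set with NECA. Incubation was 30 min at 25 °C, then filtration and beta scintillation counting. IC50 from non-linear regression was converted to Ki (Cheng–Prusoff). Weak or poorly soluble compounds were reported as % inhibition of specific binding at a single concentration. Three experiments, each in duplicate.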

[2] = target: T4, Adenosine receptor A2b (Homo sapiens) (UniProt P29275); assay: Displacement of [3H]DPCPX from human recombinant adenosine A2B receptor expressed in HEK293 cells at 1 uM by microplate beta scintillation counter; type: cell-based
T4 sequence (whole entry): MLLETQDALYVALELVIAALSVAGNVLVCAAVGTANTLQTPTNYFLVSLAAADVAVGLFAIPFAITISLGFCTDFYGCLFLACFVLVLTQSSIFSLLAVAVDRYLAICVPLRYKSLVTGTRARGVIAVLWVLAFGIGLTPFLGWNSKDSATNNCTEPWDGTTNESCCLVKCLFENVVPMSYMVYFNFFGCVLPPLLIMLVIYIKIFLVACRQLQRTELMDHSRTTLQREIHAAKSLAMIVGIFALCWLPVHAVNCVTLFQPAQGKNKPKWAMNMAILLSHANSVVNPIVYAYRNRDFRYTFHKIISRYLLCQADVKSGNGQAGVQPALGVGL
In short: (§4)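 Membranes from HEK-293 cells expressing human A2B were labelled with 35 nM [3H]DPCPX. Incubation ran 30 min at 25 °C, followed by filtration and beta scintillation counting. IC50 was fitted by non-linear regression and converted to Ki by Cheng–Prusoff. Weak or poorly soluble compounds were given as % inhibition of specific binding at a single concentration. n = 3, each in duplicate.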

[3] = target: T5, Adenosine receptor A3 (Homo sapiens) (UniProt P0DMS8); assay: Displacement of [3H]NECA from human recombinant adenosine A3 receptor expressed in human HeLa cells at 1 uM by microplate beta scintillation counter; type: cell-based; in short: as §2
T5 sequence (whole entry): T2 sequence (P0DMS8 whole entry)

[4] = target: T6, Adenosine receptor A1 (Homo sapiens) (UniProt P30542); assay: Displacement of [3H]DPCPX from human recombinant adenosine A1 receptor expressed in CHO cells at 1 uM by microplate beta scintillation counter; type: cell-based; in short: as §1
T6 sequence (whole entry): T1 sequence (P30542 whole entry)

Homo sapiens [5] = organism: Homo sapiens; assay: Selectivity ratio of Ki for human adenosine A2A receptor to Ki for human adenosine A2B receptor
In short: (§5)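 Ratios of Ki values at each human subtype to Ki at human A2B (HEK-293 membranes, [3H]DPCPX). Each Ki was derived by Cheng–Prusoff from IC50 of radioligand competition binding in membranes of transfected cells. Results are the mean of 3 experiments, each in duplicate.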

Homo sapiens [6] = organism: Homo sapiens; assay: Selectivity ratio of Ki for human adenosine A1 receptor to Ki for human adenosine A2B receptor; in short: as §5
Adenosine receptor A2a [7] = target: T3, Adenosine receptor A2a; assay: Displacement of [3H]ZM241385 from human recombinant adenosine A2A receptor expressed in human HeLa cells by microplate beta scintillation counter; type: cell-based; in short: as §3
Adenosine receptor A2b = target: T7, Adenosine receptor A2b (Homo sapiens, UniProt P29275); assay: Displacement of [3H]DPCPX from human recombinant adenosine A2B receptor expressed in HEK293 cells by microplate beta scintillation counter; type: cell-based; in short: as §4
T7 sequence (P29275 whole entry): T4 sequence (whole entry)

`CCCn1c(=O)c2[nH]c(-c3ccccc3)nc2n(CCS(=O)(=O)CC)c1=O` showed a pKi (Adenosine receptor A1) of 7.03, a pKi (Adenosine receptor A3) of 7.03 and an Activity (Adenosine receptor A2a [1]) of 3%. For the same compound, the Activity [2] was 39%.

For `CCSCCn1c(=O)n(CC)c(=O)c2[nH]c(Cc3ccccc3)nc21`, the Activity (Adenosine receptor A2a [1]) was 0%, the Activity [2] was 5% and the Activity [3] was 10%. For the same compound, the Activity [4] was 34%.

Work on `CCn1c(=O)c2[nH]c(-c3ccccc3)nc2n(CCS(=O)(=O)CC)c1=O` yielded an Activity (Adenosine receptor A2a [1]) of 0%, an Activity [2] of 18% and an Activity [3] of 35%. The Activity [4] was 35%.

`CCn1c(=O)c2c(nc(Cc3ccco3)n2C)n(Cc2cccs2)c1=O` gave a pKi (Adenosine receptor A1) of 7.00, a Ratio Ki (Homo sapiens [5]) of 8.1 and a Ratio Ki (Homo sapiens [6]) of 3.7. For the same compound, the pKi (Adenosine receptor A2a [7]) was 6.66, the pKi (Adenosine receptor A2b) was 7.57 and the Activity [3] was 22%.

Work on `CCSCCn1c(=O)n(CC)c(=O)c2[nH]c(-c3ccc(-c4ccccc4)cc3)nc21` yielded an Activity (Adenosine receptor A2a [1]) of 4%, an Activity [2] of 22% and an Activity [3] of 17%. For the same compound, the Activity [4] was 7%.

`CCn1c(=O)c2c(nc(Cc3c(F)cccc3F)n2C)n(Cc2ccccc2)c1=O` showed an Activity (Adenosine receptor A2a [1]) of 28%, an Activity [2] of 48% and an Activity [3] of 4%. The Activity [4] was 21%.

With `CCn1c(=O)c2[nH]c(Cc3c(F)cccc3F)nc2n(Cc2cccs2)c1=O` the Activity (Adenosine receptor A2a [1]) was 21%, the Activity [2] was 52% and the Activity [3] was 38%. For the same compound, the Activity [4] was 28%.

`CCn1c(=O)c2c(nc(Cc3cccs3)n2C)n(Cc2ccccc2)c1=O` gave a pKi (Adenosine receptor A1) of 6.41, a Ratio Ki (Homo sapiens [5]) of 2.1 and a Ratio Ki (Homo sapiens [6]) of 1.1. It also gave a pKi (Adenosine receptor A2a [7]) of 6.12, a pKi (Adenosine receptor A2b) of 6.43 and an Activity [3] of 6%.

Compound `CCCn1c(=O)c2[nH]c(Cc3ccccc3)nc2n(CCOCC)c1=O` has an Activity (Adenosine receptor A2a [1]) of 13%, an Activity [2] of 5% and an Activity [3] of 2%. It also gave an Activity [4] of 22%.

`CCn1c(=O)c2[nH]c(Cc3c(F)cccc3F)nc2n(Cc2ccccc2)c1=O` gave an Activity (Adenosine receptor A2a [1]) of 1%, an Activity [2] of 8% and an Activity [3] of 1%. For the same compound, the Activity [4] was 23%.

`CCCn1c(=O)c2[nH]c(Cc3ccccc3)nc2n(CCSCC)c1=O` showed an Activity (Adenosine receptor A2a [1]) of 8%, an Activity [2] of 12% and an Activity [3] of 1%. For the same compound, the Activity [4] was 33%.

In the case of `CCn1c(=O)c2[nH]c(Cc3ccco3)nc2n(Cc2cccs2)c1=O`, the pKi (Adenosine receptor A1) was 6.39, the Activity (Adenosine receptor A2a [1]) was 19% and the Activity [2] was 30%. It also gave an Activity [3] of 42%.

`O=c1c2[nH]c(-c3cccs3)nc2n(CC2CCCCC2)c(=O)n1CC1CCCCC1` showed an Activity (Adenosine receptor A2a [1]) of 14%, an Activity [2] of 10% and an Activity [3] of 2%. For the same compound, the Activity [4] was 2%.

`CCCn1c(=O)c2[nH]c(Cc3ccccc3)nc2n(CC2CCCO2)c1=O` (configuration not stated) was tested, and the Activity (Adenosine receptor A2a [1]) was 24%, the Activity [2] was 32% and the Activity [3] was 10%. For the same compound, the Activity [4] was 2%.

Work on `CCCn1c(=O)c2c(nc(-c3ccccc3)n2C)n(CC2CCCO2)c1=O` (configuration not stated) yielded a pKi (Adenosine receptor A3) of 6.20, an Activity (Adenosine receptor A2a [1]) of 25% and an Activity [2] of 41%. The Activity [4] was 38%.

In the case of `CCCn1c(=O)c2[nH]c(Cc3ccccc3)nc2n(CCS(=O)(=O)CC)c1=O`, the Activity (Adenosine receptor A2a [1]) was 13%, the Activity [2] was 2% and the Activity [3] was 15%. For the same compound, the Activity [4] was 15%.

Compound `CCCn1c(=O)c2[nH]c(-c3ccccc3)nc2n(CC2CCCO2)c1=O` (configuration not stated) has a pKi (Adenosine receptor A1) of 6.65, a pKi (Adenosine receptor A3) of 6.87 and an Activity (Adenosine receptor A2a [1]) of 37%. For the same compound, the Activity [2] was 64%.
